Measurements from ChEMBL document CHEMBL1772942, “Synthesis and in vitro cytotoxic evaluation of N-alkylbromo and N-alkylphthalimido-isatins” (Bioorg Med Chem Lett, 2011).

Tests used:
HEp-2 [1] = test: Cytotoxicity against human Hep2 cells assessed as cell growth inhibition at 1 uM after 48 hrs by sulforhodamine B assay; type: functional; settings: HEp-2, 48 h, read-out: GI
A549 [2] = test: Cytotoxicity against human A549 cells after 48 hrs by sulforhodamine B assay; type: functional, cell-based; settings: A549, 48 h
In short: (§1)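 Sulforhodamine B assay on NCI-sourced cells in RPMI-1640/10% FCS, seeded at 1×10^5 cells/ml and left 24 h, then serial dilutions of 2×10^-2 M DMSO stocks in gentamycin medium added for 48 h (37 °C, 5% CO2). Cells fixed with cold TCA, SRB dye dissolved in Tris pH 10.4, OD read at 540 nm. IC50 is the concentration inhibiting 50% of cell viability.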

HCT-15 [3] = test: Cytotoxicity against human HCT15 cells assessed as cell growth inhibition at 10 uM after 48 hrs by sulforhodamine B assay; type: functional; settings: HCT-15, 48 h, read-out: GI
In short: (§2)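 Cell lines from NCI, grown in RPMI-1640 (2 mM glutamine, pH 7.4, 10% fetal calf serum, penicillin) at 37 °C, 5% CO2, 90% RH, viability >98% by trypan blue. 1×10^5 cells/ml seeded, grown 24 h, then compound added at 10 or 100 µM (DMSO stocks diluted in medium with gentamycin) for 48 h. TCA fixation, SRB staining, OD 540 nm; % growth inhibition versus untreated growth, blank-subtracted.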

HEp-2 [4] = test: Cytotoxicity against human Hep2 cells assessed as cell growth inhibition at 10 uM after 48 hrs by sulforhodamine B assay; type: functional; settings: HEp-2, 48 h, read-out: GI; in short: as §2
HeLa = test: Cytotoxicity against human HeLa cells after 48 hrs by sulforhodamine B assay; type: functional, cell-based
THP-1 [5] = test: Cytotoxicity against human THP1 cells assessed as cell growth inhibition at 100 uM after 48 hrs by sulforhodamine B assay; type: functional; settings: THP-1, 48 h, read-out: GI; in short: as §2
A549 [6] = test: Cytotoxicity against human A549 cells assessed as cell growth inhibition at 100 uM after 48 hrs by sulforhodamine B assay; type: functional; settings: A549, 48 h, read-out: GI; in short: as §2
A549 [7] = test: Cytotoxicity against human A549 cells assessed as cell growth inhibition at 10 uM after 48 hrs by sulforhodamine B assay; type: functional; settings: A549, 48 h, read-out: GI; in short: as §2
THP-1 [8] = test: Cytotoxicity against human THP1 cells after 48 hrs by sulforhodamine B assay; type: functional, cell-based; settings: THP-1, 48 h; in short: as §1
HCT-15 [9] = test: Cytotoxicity against human HCT15 cells after 48 hrs by sulforhodamine B assay; type: functional, cell-based; settings: HCT-15, 48 h; in short: as §1
HCT-15 [10] = test: Cytotoxicity against human HCT15 cells assessed as cell growth inhibition at 100 uM after 48 hrs by sulforhodamine B assay; type: functional; settings: HCT-15, 48 h, read-out: GI; in short: as §2
PC-3 = test: Cytotoxicity against human PC3 cells after 48 hrs by sulforhodamine B assay; type: functional, cell-based; settings: PC-3, 48 h
HEp-2 [11] = test: Cytotoxicity against human Hep2 cells assessed as cell growth inhibition at 100 uM after 48 hrs by sulforhodamine B assay; type: functional; settings: HEp-2, 48 h, read-out: GI; in short: as §2
COLO 205 = test: Cytotoxicity against human COLO205 cells after 48 hrs by sulforhodamine B assay; type: functional, cell-based; settings: COLO 205, 48 h
THP-1 [12] = test: Cytotoxicity against human THP1 cells assessed as cell growth inhibition at 10 uM after 48 hrs by sulforhodamine B assay; type: functional; settings: THP-1, 48 h, read-out: GI; in short: as §2
HCT-15 [13] = test: Cytotoxicity against human HCT15 cells assessed as cell growth inhibition at 1 uM after 48 hrs by sulforhodamine B assay; type: functional; settings: HCT-15, 48 h, read-out: GI
In short: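 NCI-sourced cells in RPMI-1640 (2 mM glutamine, 10% FCS, penicillin), >98% trypan-blue viable, seeded at 1 × 10^5 cells/ml and grown 24 h (37 °C, 5% CO2). DMSO stocks diluted in medium with gentamycin; 48 h exposure. TCA fixation 1 h at 4 °C, 0.4% SRB stain 30 min, dye dissolved in Tris pH 10.4, OD 540 nm. Blank-subtracted; inhibition relative to untreated growth (100%).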

THP-1 [14] = test: Cytotoxicity against human THP1 cells assessed as cell growth inhibition at 1 uM after 48 hrs by sulforhodamine B assay; type: functional; settings: THP-1, 48 h, read-out: GI
A549 [15] = test: Cytotoxicity against human A549 cells assessed as cell growth inhibition at 1 uM after 48 hrs by sulforhodamine B assay; type: functional; settings: A549, 48 h, read-out: GI

`CO[C@@]12[C@H](COC(N)=O)C3=C(C(=O)C(C)=C(N)C3=O)N1C[C@@H]1N[C@@H]12` [MITOMYCIN] gave an inhibition of growth at 1 µM (HEp-2 [1]) of 31%.

`O=C1C(=O)N(CCCCCBr)c2ccccc21` was tested, and the IC50 (A549 [2]) was > 100 µM, the inhibition of growth at 10 µM (HCT-15 [3]) was 62% and the inhibition of growth at 10 µM (HEp-2 [4]) was 40%. The IC50 (HeLa) was 5.49 µM, the inhibition of growth at 100 µM (THP-1 [5]) was 91% and the inhibition of growth at 100 µM (A549 [6]) was 40%. For the same compound, the inhibition of growth at 10 µM (A549 [7]) was 0%, the IC50 (THP-1 [8]) was 42.3 µM and the IC50 (HCT-15 [9]) was 8.46 µM. For the same compound, the inhibition of growth at 100 µM (HCT-15 [10]) was 91%, the IC50 (PC-3) was 11.5 µM and the inhibition of growth at 100 µM (HEp-2 [11]) was 81%. The IC50 (COLO 205) was > 100 µM and the inhibition of growth at 10 µM (THP-1 [12]) was 85%.

Compound `O=C1C(=O)N(CCBr)c2ccccc21` has an inhibition of growth at 10 µM (HCT-15 [3]) of 4%, an inhibition of growth at 10 µM (HEp-2 [4]) of 14% and an inhibition of growth at 100 µM (THP-1 [5]) of 96%. The inhibition of growth at 100 µM (A549 [6]) was 44%, the inhibition of growth at 10 µM (A549 [7]) was 38% and the inhibition of growth at 100 µM (HCT-15 [10]) was 89%. It also gave an inhibition of growth at 100 µM (HEp-2 [11]) of 71% and an inhibition of growth at 10 µM (THP-1 [12]) of 14%.

With `O=C1C(=O)N(CCCCCCN2C(=O)c3ccccc3C2=O)c2ccccc21` the IC50 (A549 [2]) was > 100 µM, the inhibition of growth at 10 µM (HCT-15 [3]) was 49% and the inhibition of growth at 10 µM (HEp-2 [4]) was 39%. For the same compound, the IC50 (HeLa) was 8.82 µM, the inhibition of growth at 100 µM (THP-1 [5]) was 95% and the inhibition of growth at 100 µM (A549 [6]) was 14%. For the same compound, the inhibition of growth at 10 µM (A549 [7]) was 0%, the IC50 (THP-1 [8]) was > 100 µM and the IC50 (HCT-15 [9]) was 9.73 µM. It also gave an inhibition of growth at 100 µM (HCT-15 [10]) of 91%, an IC50 (PC-3) of 12.8 µM and an inhibition of growth at 100 µM (HEp-2 [11]) of 90%. The IC50 (COLO 205) was > 100 µM and the inhibition of growth at 10 µM (THP-1 [12]) was 96%.

With `O=C1C(=O)N(CCCBr)c2ccccc21` the IC50 (A549 [2]) was > 100 µM, the inhibition of growth at 10 µM (HCT-15 [3]) was 59% and the inhibition of growth at 10 µM (HEp-2 [4]) was 36%. For the same compound, the IC50 (HeLa) was 7.77 µM, the inhibition of growth at 100 µM (THP-1 [5]) was 95% and the inhibition of growth at 100 µM (A549 [6]) was 37%. For the same compound, the inhibition of growth at 10 µM (A549 [7]) was 0%, the IC50 (THP-1 [8]) was > 100 µM and the IC50 (HCT-15 [9]) was 13.8 µM. It also gave an inhibition of growth at 100 µM (HCT-15 [10]) of 93%, an IC50 (PC-3) of 15.3 µM and an inhibition of growth at 100 µM (HEp-2 [11]) of 93%. The IC50 (COLO 205) was > 100 µM and the inhibition of growth at 10 µM (THP-1 [12]) was 80%.

With `O=C1C(=O)N(CCN2C(=O)c3ccccc3C2=O)c2ccccc21` the inhibition of growth at 10 µM (HCT-15 [3]) was 3%, the inhibition of growth at 10 µM (HEp-2 [4]) was 10% and the inhibition of growth at 100 µM (THP-1 [5]) was 96%. It also gave an inhibition of growth at 100 µM (A549 [6]) of 43%, an inhibition of growth at 10 µM (A549 [7]) of 18% and an inhibition of growth at 100 µM (HCT-15 [10]) of 86%. The inhibition of growth at 100 µM (HEp-2 [11]) was 68% and the inhibition of growth at 10 µM (THP-1 [12]) was 9%.

`O=c1[nH]cc(F)c(=O)[nH]1` [FLUOROURACIL] showed an inhibition of growth at 1 µM (HCT-15 [13]) of 31%.

With `O=C1C(=O)N(CCCCCCBr)c2ccccc21` the IC50 (A549 [2]) was > 100 µM, the inhibition of growth at 10 µM (HCT-15 [3]) was 67% and the inhibition of growth at 10 µM (HEp-2 [4]) was 48%. The IC50 (HeLa) was 12 µM, the inhibition of growth at 100 µM (THP-1 [5]) was 93% and the inhibition of growth at 100 µM (A549 [6]) was 53%. The inhibition of growth at 10 µM (A549 [7]) was 0%, the IC50 (THP-1 [8]) was 26.5 µM and the IC50 (HCT-15 [9]) was 12.4 µM. The inhibition of growth at 100 µM (HCT-15 [10]) was 95%, the IC50 (PC-3) was 11.7 µM and the inhibition of growth at 100 µM (HEp-2 [11]) was 86%. The IC50 (COLO 205) was > 100 µM and the inhibition of growth at 10 µM (THP-1 [12]) was 94%.

`O=C1C(=O)N(CCCCN2C(=O)c3ccccc3C2=O)c2ccccc21` gave an inhibition of growth at 10 µM (HCT-15 [3]) of 4%, an inhibition of growth at 10 µM (HEp-2 [4]) of 15% and an inhibition of growth at 100 µM (THP-1 [5]) of 92%. It also gave an inhibition of growth at 100 µM (A549 [6]) of 36%, an inhibition of growth at 10 µM (A549 [7]) of 0% and an inhibition of growth at 100 µM (HCT-15 [10]) of 89%. The inhibition of growth at 100 µM (HEp-2 [11]) was 73% and the inhibition of growth at 10 µM (THP-1 [12]) was 44%.

`COc1cccc2c1C(=O)c1c(O)c3c(c(O)c1C2=O)C[C@@](O)(C(=O)CO)C[C@@H]3O[C@H]1C[C@H](N)[C@H](O)[C@H](C)O1` [DOXORUBICIN] gave an inhibition of growth at 1 µM (THP-1 [14]) of 96% and an inhibition of growth at 1 µM (A549 [15]) of 55%.

With `O=C1C(=O)N(CCCCBr)c2ccccc21` the IC50 (A549 [2]) was > 100 µM, the inhibition of growth at 10 µM (HCT-15 [3]) was 62% and the inhibition of growth at 10 µM (HEp-2 [4]) was 33%. The IC50 (HeLa) was 4.57 µM, the inhibition of growth at 100 µM (THP-1 [5]) was 90% and the inhibition of growth at 100 µM (A549 [6]) was 49%. The inhibition of growth at 10 µM (A549 [7]) was 30%, the IC50 (THP-1 [8]) was 12.4 µM and the IC50 (HCT-15 [9]) was 11.8 µM. The inhibition of growth at 100 µM (HCT-15 [10]) was 88%, the IC50 (PC-3) was 10.9 µM and the inhibition of growth at 100 µM (HEp-2 [11]) was 68%. The IC50 (COLO 205) was 54.2 µM and the inhibition of growth at 10 µM (THP-1 [12]) was 90%.

For `O=C1C(=O)N(CCCCCN2C(=O)c3ccccc3C2=O)c2ccccc21`, the inhibition of growth at 10 µM (HCT-15 [3]) was 9%, the inhibition of growth at 10 µM (HEp-2 [4]) was 10% and the inhibition of growth at 100 µM (THP-1 [5]) was 93%. The inhibition of growth at 100 µM (A549 [6]) was 36%, the inhibition of growth at 10 µM (A549 [7]) was 4% and the inhibition of growth at 100 µM (HCT-15 [10]) was 97%. The inhibition of growth at 100 µM (HEp-2 [11]) was 85% and the inhibition of growth at 10 µM (THP-1 [12]) was 60%.

`O=C1C(=O)N(CCCN2C(=O)c3ccccc3C2=O)c2ccccc21` gave an inhibition of growth at 10 µM (HCT-15 [3]) of 1%, an inhibition of growth at 10 µM (HEp-2 [4]) of 11% and an inhibition of growth at 100 µM (THP-1 [5]) of 96%. It also gave an inhibition of growth at 100 µM (A549 [6]) of 1%, an inhibition of growth at 10 µM (A549 [7]) of 0% and an inhibition of growth at 100 µM (HCT-15 [10]) of 58%. For the same compound, the inhibition of growth at 100 µM (HEp-2 [11]) was 30% and the inhibition of growth at 10 µM (THP-1 [12]) was 8%.
